Screening data as filed in PubChem BioAssay.
This is a sample that favours compounds with a hit; in the whole collection about 2.6% have one here.
SIRT5 inh – blocks human SIRT5 desuccinylation of peptide; 330,000 tested, 1.1% active; Q9NXA8; Purified SirT5, succinyl-peptide AMC, trypsin-coupled fluorescence; inhibition, % at 15 µM; in the data active = inhibition above about 15%
FGF22 binding – shifts melting point of recombinant human FGF22; Q9HCT0; recombinant FGF22 thermal shift, SYPRO orange fluorescence; percent of sucrose octasulfate shift, DMSO zero; activity (Tm shift, normalised), % at 9.99 µM; 340,000 tested, 1.5% active; AID 651658;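 active = mean Tm shift, scaled 0 neutral to 100 positive control, at about 1.3% or above, every replicate too, limit read from the data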
NSD2 HMT inh – blocks human histone methyltransferase NSD2. NSD2 peptide methylation, AlphaScreen, 120 min. inhibition, % at 12.5 µM. 310,000 tested, 0.54% active; in the data active = inhibition above about 50%
Target sequence (O96028 whole entry, looked up): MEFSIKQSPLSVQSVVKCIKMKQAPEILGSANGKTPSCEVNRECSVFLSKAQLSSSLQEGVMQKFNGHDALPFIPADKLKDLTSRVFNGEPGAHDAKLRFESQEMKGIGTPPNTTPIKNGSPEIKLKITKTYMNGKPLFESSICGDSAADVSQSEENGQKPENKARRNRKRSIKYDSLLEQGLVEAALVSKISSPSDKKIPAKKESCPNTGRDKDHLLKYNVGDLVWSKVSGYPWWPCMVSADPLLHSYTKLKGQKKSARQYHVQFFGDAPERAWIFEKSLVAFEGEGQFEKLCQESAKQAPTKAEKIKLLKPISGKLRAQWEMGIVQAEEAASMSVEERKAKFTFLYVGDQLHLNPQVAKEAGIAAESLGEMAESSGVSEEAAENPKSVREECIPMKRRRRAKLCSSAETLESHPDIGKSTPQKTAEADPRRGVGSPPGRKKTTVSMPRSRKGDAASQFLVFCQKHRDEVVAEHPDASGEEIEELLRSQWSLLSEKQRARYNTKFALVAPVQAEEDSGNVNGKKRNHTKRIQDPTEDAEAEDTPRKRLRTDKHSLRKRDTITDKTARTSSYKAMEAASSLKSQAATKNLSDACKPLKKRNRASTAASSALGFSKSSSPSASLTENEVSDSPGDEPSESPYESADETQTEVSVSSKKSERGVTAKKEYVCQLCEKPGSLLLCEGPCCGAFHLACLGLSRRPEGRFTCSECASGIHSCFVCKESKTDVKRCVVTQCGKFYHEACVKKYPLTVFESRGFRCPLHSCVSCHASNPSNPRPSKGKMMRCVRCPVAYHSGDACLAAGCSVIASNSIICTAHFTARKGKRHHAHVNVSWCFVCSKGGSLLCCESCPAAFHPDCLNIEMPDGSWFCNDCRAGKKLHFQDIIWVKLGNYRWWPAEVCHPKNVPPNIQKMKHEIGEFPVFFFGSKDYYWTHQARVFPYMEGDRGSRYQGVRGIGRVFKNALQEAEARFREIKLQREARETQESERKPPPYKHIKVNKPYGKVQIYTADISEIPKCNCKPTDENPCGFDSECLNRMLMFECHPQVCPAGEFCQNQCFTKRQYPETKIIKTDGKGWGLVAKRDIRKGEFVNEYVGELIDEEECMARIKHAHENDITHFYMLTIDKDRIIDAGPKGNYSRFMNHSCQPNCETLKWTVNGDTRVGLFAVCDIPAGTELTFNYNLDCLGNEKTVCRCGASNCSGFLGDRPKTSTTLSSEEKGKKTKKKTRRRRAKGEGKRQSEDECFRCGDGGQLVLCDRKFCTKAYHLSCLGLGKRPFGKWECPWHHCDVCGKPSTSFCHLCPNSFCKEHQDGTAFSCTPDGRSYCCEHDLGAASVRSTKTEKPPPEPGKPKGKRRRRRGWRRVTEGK
CASP6 VEID inh – inhibitors of human caspase-6 | AID 686996 | inhibition, % at 12.5 µM | P55212 | 350,000 tested, 0.53% active | purified caspase-6, Z-VEID-R110 cleavage fluorescence;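 active = mean inhibition across replicates at least about 35%, with every replicate also reaching that limit, limit read from the data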;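 note: 0% = median of neutral control wells and 100% = no fluorescence left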
UCH37 inh – human UCH37 deubiquitinating enzyme inhibition; 330,000 tested, 0.33% active; inhibition, % (no concentration beside the values); purified proteasome/UCH37, Ub-AMC cleavage fluorescence; Q9Y5K5;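 active = mean inhibition over replicate wells above about 20%, limit read from the data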;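 note: 0% = compound-free wells with enzyme and 100% = wells lacking proteasome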
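system = Proteasome-associated human UCH37 deubiquitinase | amount = 0.15 nM proteasome as dispensed | medium = pH 7.4 Tris-HCl (50 mM) with ovalbumin, ATP-MgCl2, DTT | incubation = 30 min preincubation with enzyme, 25 min cleavage at room temperature | detection = AMC fluorescence 355/460 nm | read-out basis = percent inhibition | controls = no-proteasome and no-compound wells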
Numbers without * were called inactive; x = no result shown; ! = a repeat was not active.

SMILES | SIRT5 inh | FGF22 binding | NSD2 HMT inh | CASP6 VEID inh | UCH37 inh
Cc1ccc(S(=O)(=O)NNC(=O)c2ccccc2-n2cccc2)cc1 | 2 | 0 | 0 | 0 | -1
O=[N+]([O-])c1ccc(Nc2nc(NC3CCCCC3)nc(N3CCCC3)n2)cc1 | 9 | 44* | 2 | -8 | 5
Cc1ccc(S(N)(=O)=O)c(C)c1N1CCCC1=O | -4 | 44* | -2 | 0 | 1
CCc1cccc(CC)c1NC(=S)NC(C)c1ccccc1 (stereo not given) | 3 | 44* | -3 | 0 | 2
CON=C1CCn2c1c(C)c1ccccc12 | x | x | x | x | -33
FC(F)(F)c1cccc(-c2noc(CN3CCOCC3)n2)c1 | x | x | 1 | x | 0
O=C(C[C@H]1C=C[C@H](NC(=O)CC2CC2)[C@H](CO)O1)NCc1ccc(-c2ccccc2)cc1 | 3 | 0 | x | 2 | x
CCOC(=O)c1c(/N=C/C2=C(O)CC(C)(C)CC2=O)sc(C(C)=O)c1C | 0 | 43* | x | 1 | x
O=C(O)c1cc(O)c2c(c1)[C@H]([C@H]1c3cc(C(=O)O)cc(O)c3C(=O)c3c(O[C@@H]4O[C@H](CO)[C@@H](O)[C@H](O)[C@H]4O)cccc31)c1cccc(OC3O[C@H](CO)[C@@H](O)[C@H](O)[C@H]3O)c1C2=O (stereo not given in full) | 4 | 0 | x | 83* | 8
COCCNC(=O)C[C@@H]1CC[C@H](NC(=O)NC2CCCC2)[C@H](CO)O1 | 3 | 0 | x | 6 | x
COc1cccc(NC(=O)C(=O)NN=Cc2cc(C)n(-c3ccc(Cl)c(Cl)c3)c2C)c1 | x | x | x | x | -364
CO[C@H]1CN(C)C(=O)c2ccc(NS(C)(=O)=O)cc2OC[C@H](C)N(Cc2nccs2)C[C@@H]1C | 0 | 0 | x | -1 | x
CN(C)c1ccc(/C=C2\SC(=O)N(CC(O)Cn3c4ccccc4c4ccccc43)C2=O)cc1 (stereo not given) | x | x | -2 | x | 3
O=C(NNc1ccccc1[N+](=O)[O-])Nc1ccc(Cl)c(Cl)c1 | 16* | 0 | 1 | 17 | 1
CC(=O)N(C)C[C@H]1Oc2ncc(C#Cc3ccccc3F)cc2C(=O)N([C@@H](C)CO)C[C@@H]1C | -1 | 0 | x | -5 | x
C[C@@H]1CCCCO[C@@H](CN(C)C(=O)Nc2cccc3ccccc23)[C@H](C)CN([C@H](C)CO)C(=O)c2cc(NS(=O)(=O)c3ccc(Cl)cc3)ccc2O1 | 10 | 2.1* | x | -2 | x
COCc1cc(=O)n2[nH]c(-c3ccco3)cc2n1 | -1 | 0 | 1 | -2 | -7
C/C=C/c1ccc([C@H]2[C@H](CO)N3C(=O)CN(C(=O)c4cccc(F)c4)C[C@@H]23)cc1 | 0 | x | x | 2 | x
C[C@H]1CN([C@@H](C)CO)S(=O)(=O)c2ccc(C3=CCCCC3)cc2O[C@H]1CN(C)Cc1ccncc1 | 5 | 0 | x | 0 | x
Cc1cc(C)cc(CSCC(=O)N/N=C/c2ccc(OCC(=O)NCc3ccco3)cc2)c1 | 20* | 0 | -2 | 4 | x
Cc1cc(CSc2ccccc2)ccc1NC(=O)COc1ccccc1C | 0 | 44* | 2 | 1 | 6
C[C@@H]1CN([C@H](C)CO)C(=O)c2cc(NC(=O)c3ccncc3)ccc2O[C@@H]1CN(C)C(=O)Nc1ccc2c(c1)OCO2 | 20* | 0 | x | -2 | x
C[C@H](CO)N1C[C@H](C)[C@@H](CN(C)Cc2ccc(-c3ccccc3)cc2)Oc2c(NS(=O)(=O)c3ccccc3)cccc2C1=O | 16*! | -1 | x | -1 | 2
Cc1cc(C)n(CCc2nc(-c3cccs3)cs2)n1 | x | x | -2 | x | 1
COc1ccc(N(C(=O)c2snc(C(N)=O)c2N)C(C(=O)NC2CCCC2)c2ccco2)c(OC)c1 (stereo not given) | -3 | 0 | 5 | 63* | -10
SMILES | SIRT5 inh | FGF22 binding | NSD2 HMT inh | CASP6 VEID inh | UCH37 inh
Cc1ccsc1/C=N/NC(=S)NCCc1ccccc1 | 16* | 0 | 3 | -3 | x
Cc1cc2c(NCCc3ccccc3)ncnc2s1 | -3 | 0 | -5 | 2 | 1
CCn1c(/C=C/N(C)c2ccccc2)[n+](CC)c2ccc(Cl)cc21 | x | x | 5 | x | 23*
CCCCNC(=O)CN1C(=O)NC(CCc2ccccc2)C1=O (stereo not given) | 1 | 43* | 1 | 0 | 2
COc1ccc(CCNC(=O)c2cc(C3CC3)on2)cc1OC | -5 | 0 | x | -2 | 5
O=C(C[C@H]1CC[C@H]2[C@@H](COC[C@H](O)CN2C(=O)c2cnccn2)O1)NCc1ccc(Cl)cc1 | -3 | 0 | x | 0 | x
COc1ccc(C(=O)CSc2ccccc2C(=O)O)cc1 | 0 | 44* | -3 | 1 | 7
COc1ccc2[nH]c(C(=O)NN=Cc3cc(OC)c(OC)c(OC)c3)cc2c1 | x | x | x | x | -40
COc1ccc2c3c([nH]c2c1)[C@H](CO)N(Cc1cccc(F)c1)CC31CN(Cc2ccccn2)C1 | 1 | 0 | x | -7 | x
C[C@@H]1CN([C@H](C)CO)C(=O)c2ccccc2-c2ccccc2CO[C@@H]1CN(C)S(=O)(=O)c1cn(C)cn1 | -1 | 0 | x | 1 | x
Cc1ccc(S(=O)(=O)Nc2cccc3c2O[C@@H](CN(C)S(=O)(=O)c2ccccc2)[C@H](C)CN([C@H](C)CO)C3=O)cc1 | -7 | 0 | x | 3 | x
Cc1ccc(CN2CCN(Cc3cccn3-c3ccccn3)CC2CCO)cc1 (stereo not given) | -6 | 0 | -4 | -1 | 3
Cc1noc(C)c1NC(=O)N(C)C[C@@H]1Oc2cc(C#CCC3CCCC3)ccc2S(=O)(=O)N([C@@H](C)CO)C[C@@H]1C | 9 | 0 | x | -3 | x
O=Cc1ccc2noc(-c3ccc(F)cc3)c2c1 | x | x | -6 | x | -27
CCc1ccc(CN(C)C(=O)C2CCC(=O)N(Cc3ccccn3)C2)cc1 (stereo not given) | 31* | 0 | -5 | -4 | x
C[C@@H]1CN([C@@H](C)CO)C(=O)CCCn2nncc2CO[C@H]1CN(C)S(=O)(=O)c1ccc2c(c1)OCCCO2 | 20*! | 0 | x | 0 | x
Cc1cccc(NC(=O)Cn2nnc(-c3cccs3)n2)c1C | 25* | x | -2 | -1 | 2
CCOC(=O)C1(Cc2ccccc2)CCN(Cc2cccc3nccnc23)CC1 | 5 | 44* | -1 | 1 | 6
COC(=O)c1cc([N+](=O)[O-])c(-n2cncn2)c([N+](=O)[O-])c1 | 2 | 43* | -6 | 3 | 7
